# Reference: ChEMBL document CHEMBL4219113, “Pyridazine and pyridazinone derivatives as potent and selective factor XIa inhibitors” (Bioorg Med Chem Lett, 2018)
# How the values were obtained:
# Plasma = assay: Anticoagulant activity in human plasma assessed as increase in activated partial thromboplastin time; assay type: functional
# Summary of the method: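 In vitro clotting test in human plasma measuring activated partial thromboplastin time (aPTT). EC1.5x is the concentration that extends aPTT to 1.5-fold.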
# [1] = Oral bioavailability in dog at 0.5 mg/kg; assay type: ADME, organism-based, Canis lupus familiaris; settings: in vivo
# Summary of the method: (§1)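 Dogs received cassette dosing at 0.2–0.5 mg/kg orally and 0.2–0.4 mg/kg intravenously. The iv vehicle was 10% DMAC, 10% EtOH, 10% PG and 70% water. The oral vehicle was 10% EtOH, 70% PEG400 and 20% TPGS.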
# Coagulation factor XI = Coagulation factor XI (Homo sapiens, UniProt P03951); assay: Inhibition of human factor 11a using pyro-Glu-Pro-Arg-pNA as substrate measured after 10 to 120 mins by spectrophotometric method
# Sequence of Coagulation factor XI (P03951 19-387 limits assumed): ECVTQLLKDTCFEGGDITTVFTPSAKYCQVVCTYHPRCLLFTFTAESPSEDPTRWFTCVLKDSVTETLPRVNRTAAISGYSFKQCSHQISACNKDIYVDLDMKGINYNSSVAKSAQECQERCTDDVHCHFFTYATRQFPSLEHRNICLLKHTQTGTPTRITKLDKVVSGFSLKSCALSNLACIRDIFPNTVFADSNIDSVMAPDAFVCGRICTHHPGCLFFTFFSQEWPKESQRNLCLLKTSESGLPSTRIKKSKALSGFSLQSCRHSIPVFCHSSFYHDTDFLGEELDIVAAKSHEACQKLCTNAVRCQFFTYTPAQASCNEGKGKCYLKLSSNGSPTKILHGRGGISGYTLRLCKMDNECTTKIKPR
# Sequence of Coagulation factor XI (P03951 388-625 limits assumed): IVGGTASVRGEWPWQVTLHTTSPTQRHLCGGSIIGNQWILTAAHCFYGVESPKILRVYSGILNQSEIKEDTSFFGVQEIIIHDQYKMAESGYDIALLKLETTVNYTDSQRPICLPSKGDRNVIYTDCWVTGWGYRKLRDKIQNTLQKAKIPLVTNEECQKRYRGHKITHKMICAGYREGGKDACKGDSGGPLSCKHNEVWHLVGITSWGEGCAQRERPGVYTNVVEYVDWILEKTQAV
# [2] = Half life in human liver microsomes pretreated for 5 mins followed by NADPH addition by UV-LC/MS analysis; assay type: ADME, microsome
# [3] = Clearance in dog at 0.2 to 0.5 mg/kg, po or 0.2 to 0.4 mg/kg, iv administered as cassette dose; assay type: ADME, organism-based, Canis lupus familiaris; settings: in vivo; summary of the method: as §1
# [4] = Volume of distribution at steady state in dog at 0.2 to 0.5 mg/kg, po or 0.2 to 0.4 mg/kg, iv administered as cassette dose; assay type: ADME, organism-based, Canis lupus familiaris; settings: in vivo, read-out: Vdss; summary of the method: as §1
# [5] = Half life in dog at 0.2 to 0.5 mg/kg, po or 0.2 to 0.4 mg/kg, iv administered as cassette dose; assay type: ADME, organism-based, Canis lupus familiaris; settings: in vivo; summary of the method: as §1
# [6] = Oral bioavailability in dog at 0.2 to 0.5 mg/kg; assay type: ADME, organism-based, Canis lupus familiaris; settings: in vivo; summary of the method: as §1
# Coagulation factor VII = target: T1, Coagulation factor VII (Homo sapiens, UniProt P08709); assay: Inhibition of human factor 7a
# T1 sequence (P08709 whole entry): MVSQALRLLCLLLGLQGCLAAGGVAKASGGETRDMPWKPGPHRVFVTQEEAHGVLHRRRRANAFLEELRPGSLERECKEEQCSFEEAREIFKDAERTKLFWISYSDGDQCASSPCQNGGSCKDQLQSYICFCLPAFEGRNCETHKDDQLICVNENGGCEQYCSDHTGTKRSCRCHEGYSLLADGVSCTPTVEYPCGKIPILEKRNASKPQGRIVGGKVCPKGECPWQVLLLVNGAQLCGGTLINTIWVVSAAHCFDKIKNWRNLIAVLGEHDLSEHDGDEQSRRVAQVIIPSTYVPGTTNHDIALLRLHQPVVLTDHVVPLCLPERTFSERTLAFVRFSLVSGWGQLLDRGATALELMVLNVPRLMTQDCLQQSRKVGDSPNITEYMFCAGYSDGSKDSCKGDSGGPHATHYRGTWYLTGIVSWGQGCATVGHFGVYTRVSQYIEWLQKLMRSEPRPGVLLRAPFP
# Coagulation factor IX = Coagulation factor IX (Homo sapiens, UniProt P00740); assay: Inhibition of human factor 9a
# Sequence of Coagulation factor IX (P00740 47-191 limits assumed): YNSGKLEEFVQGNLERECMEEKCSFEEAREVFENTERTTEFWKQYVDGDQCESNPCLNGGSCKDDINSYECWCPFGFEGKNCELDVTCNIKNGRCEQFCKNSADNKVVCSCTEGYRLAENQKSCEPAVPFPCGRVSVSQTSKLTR
# Sequence of Coagulation factor IX (P00740 227-461 limits assumed): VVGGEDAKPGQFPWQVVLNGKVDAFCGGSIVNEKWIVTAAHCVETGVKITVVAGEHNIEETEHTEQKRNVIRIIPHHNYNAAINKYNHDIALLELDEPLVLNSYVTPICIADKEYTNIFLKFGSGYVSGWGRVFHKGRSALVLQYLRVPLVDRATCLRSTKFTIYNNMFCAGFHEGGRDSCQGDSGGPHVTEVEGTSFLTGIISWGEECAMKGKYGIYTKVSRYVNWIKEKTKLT
# Coagulation factor X = Coagulation factor X (Homo sapiens, UniProt P00742); assay: Inhibition of human factor 10a
# Sequence of Coagulation factor X (P00742 41-179 limits assumed): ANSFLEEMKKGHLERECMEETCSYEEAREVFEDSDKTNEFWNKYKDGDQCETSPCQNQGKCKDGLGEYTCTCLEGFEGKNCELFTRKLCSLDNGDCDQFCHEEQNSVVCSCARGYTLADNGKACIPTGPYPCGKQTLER
# Sequence of Coagulation factor X (P00742 235-488 limits assumed): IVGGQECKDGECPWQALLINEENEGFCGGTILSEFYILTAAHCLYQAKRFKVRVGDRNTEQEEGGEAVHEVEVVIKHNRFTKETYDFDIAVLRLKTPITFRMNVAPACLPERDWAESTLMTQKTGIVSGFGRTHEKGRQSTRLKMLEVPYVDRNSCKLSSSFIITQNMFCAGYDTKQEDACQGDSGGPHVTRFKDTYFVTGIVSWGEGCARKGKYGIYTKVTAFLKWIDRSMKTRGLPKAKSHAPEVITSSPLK
# Prothrombin = Prothrombin (Homo sapiens, UniProt P00734); assay: Inhibition of human thrombin
# Trypsin = Trypsin (Homo sapiens, UniProt P07477+P07478+P35030); assay: Inhibition of human trypsin; assay type: protein assay
# Plasma kallikrein = Plasma kallikrein (Homo sapiens, UniProt P03952); assay: Inhibition of human plasma kallikrein
# Sequence of Plasma kallikrein (P03952 20-390 limits assumed): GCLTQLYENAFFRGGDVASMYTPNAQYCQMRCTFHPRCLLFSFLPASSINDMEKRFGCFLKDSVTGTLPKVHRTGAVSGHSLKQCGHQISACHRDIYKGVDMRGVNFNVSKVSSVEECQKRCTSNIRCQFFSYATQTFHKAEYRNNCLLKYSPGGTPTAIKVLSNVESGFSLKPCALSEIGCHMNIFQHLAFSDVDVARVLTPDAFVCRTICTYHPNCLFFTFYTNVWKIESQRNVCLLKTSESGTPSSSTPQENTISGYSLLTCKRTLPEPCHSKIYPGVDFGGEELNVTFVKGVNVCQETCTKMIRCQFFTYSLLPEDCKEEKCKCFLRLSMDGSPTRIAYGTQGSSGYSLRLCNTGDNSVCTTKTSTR
# Sequence of Plasma kallikrein (P03952 391-638 limits assumed): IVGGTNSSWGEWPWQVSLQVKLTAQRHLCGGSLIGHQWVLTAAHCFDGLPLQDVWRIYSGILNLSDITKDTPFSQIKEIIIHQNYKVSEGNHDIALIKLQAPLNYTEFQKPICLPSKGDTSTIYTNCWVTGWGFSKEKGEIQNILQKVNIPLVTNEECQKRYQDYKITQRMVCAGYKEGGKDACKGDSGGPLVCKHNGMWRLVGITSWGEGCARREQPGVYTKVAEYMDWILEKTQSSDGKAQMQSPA
# [7] = target: Vitamin K-dependent protein C (Homo sapiens, UniProt P04070); assay: Inhibition of human activated protein C
# Sequence of Vitamin K-dependent protein C (P04070 43-197 limits assumed): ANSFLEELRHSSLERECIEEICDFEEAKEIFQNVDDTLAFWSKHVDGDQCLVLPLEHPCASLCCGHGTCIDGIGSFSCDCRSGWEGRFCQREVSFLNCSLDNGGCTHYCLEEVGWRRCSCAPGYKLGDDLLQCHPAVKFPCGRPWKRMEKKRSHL
# Sequence of Vitamin K-dependent protein C (P04070 212-461 limits assumed): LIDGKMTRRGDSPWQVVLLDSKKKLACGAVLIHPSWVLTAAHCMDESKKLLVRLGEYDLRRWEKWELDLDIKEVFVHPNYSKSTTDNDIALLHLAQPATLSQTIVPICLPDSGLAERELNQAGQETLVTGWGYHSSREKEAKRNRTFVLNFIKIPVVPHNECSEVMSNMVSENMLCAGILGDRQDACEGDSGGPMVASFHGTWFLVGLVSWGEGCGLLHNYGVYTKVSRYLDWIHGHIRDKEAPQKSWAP
# Plasminogen = Plasminogen (Homo sapiens, UniProt P00747); assay: Inhibition of human plasmin
# Sequence of Plasminogen (P00747 97-580 limits assumed): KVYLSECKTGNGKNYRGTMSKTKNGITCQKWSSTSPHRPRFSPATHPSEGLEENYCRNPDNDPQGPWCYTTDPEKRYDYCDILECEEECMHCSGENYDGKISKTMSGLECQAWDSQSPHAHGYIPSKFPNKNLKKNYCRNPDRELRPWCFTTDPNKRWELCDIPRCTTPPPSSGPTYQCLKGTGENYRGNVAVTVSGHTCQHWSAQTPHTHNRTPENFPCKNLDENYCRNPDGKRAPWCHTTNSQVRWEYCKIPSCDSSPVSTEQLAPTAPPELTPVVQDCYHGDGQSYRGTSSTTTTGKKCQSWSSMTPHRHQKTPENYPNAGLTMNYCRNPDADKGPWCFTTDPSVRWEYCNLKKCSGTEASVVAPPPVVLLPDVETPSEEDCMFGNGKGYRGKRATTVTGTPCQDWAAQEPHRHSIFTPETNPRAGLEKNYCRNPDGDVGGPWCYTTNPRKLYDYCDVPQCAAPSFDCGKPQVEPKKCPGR
# Sequence of Plasminogen (P00747 581-810 limits assumed): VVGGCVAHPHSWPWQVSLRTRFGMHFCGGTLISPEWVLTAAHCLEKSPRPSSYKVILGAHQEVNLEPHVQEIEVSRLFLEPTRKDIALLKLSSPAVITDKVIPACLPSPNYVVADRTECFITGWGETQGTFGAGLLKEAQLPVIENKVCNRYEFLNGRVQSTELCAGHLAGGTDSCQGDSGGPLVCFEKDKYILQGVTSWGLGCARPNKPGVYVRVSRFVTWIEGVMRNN
# [8] = target: Tissue-type plasminogen activator (Homo sapiens, UniProt P00750); assay: Inhibition of human TPA
# Sequence of Tissue-type plasminogen activator (P00750 whole entry): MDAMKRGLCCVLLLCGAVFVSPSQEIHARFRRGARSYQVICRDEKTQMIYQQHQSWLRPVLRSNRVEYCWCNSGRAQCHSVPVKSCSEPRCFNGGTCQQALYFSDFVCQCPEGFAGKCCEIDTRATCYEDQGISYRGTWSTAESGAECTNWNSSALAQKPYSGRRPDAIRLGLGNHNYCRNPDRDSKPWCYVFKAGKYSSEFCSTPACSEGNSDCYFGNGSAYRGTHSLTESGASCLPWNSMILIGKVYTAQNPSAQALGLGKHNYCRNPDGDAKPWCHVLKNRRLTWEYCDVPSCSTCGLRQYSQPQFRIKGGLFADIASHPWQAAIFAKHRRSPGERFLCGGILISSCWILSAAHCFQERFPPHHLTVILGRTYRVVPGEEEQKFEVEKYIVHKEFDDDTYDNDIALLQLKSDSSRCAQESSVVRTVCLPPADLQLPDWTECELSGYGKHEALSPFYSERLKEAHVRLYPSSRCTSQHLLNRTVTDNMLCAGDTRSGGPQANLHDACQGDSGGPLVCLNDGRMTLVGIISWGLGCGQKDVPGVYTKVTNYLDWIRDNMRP
# [9] = target: Urokinase-type plasminogen activator (Homo sapiens, UniProt P00749); assay: Inhibition of human urokinase
# [10] = Inhibition of human chymotrypsin
SMILES,EC1.5 (Plasma),Ki (Coagulation factor XI),half-life [2],clearance [3],Vd [4],half-life [5],bioavailability [6],further results
COC(=O)Nc1ccc(-c2nc([C@H](Cc3ccccc3)NC(=O)/C=C/c3cc(Cl)ccc3-n3cnnn3)[nH]c2Cl)cc1,5.3 µM,–,–,–,–,–,–,–
COC(=O)Nc1ccc(-c2ccnc([C@H](Cc3ccccc3)NC(=O)/C=C/c3cc(Cl)ccc3-n3cnnn3)c2)cc1,>40 µM,–,–,–,–,–,–,bioavailability [1]: 34%
COC(=O)Nc1ccc(-c2cc([C@H](CC(=O)N3CC[C@@H](O)C3)NC(=O)/C=C/c3cc(Cl)ccc3-n3cnnn3)c(Cl)nn2)cc1,1.6 µM,6.6 nM,36 min,24.7 mL/min/kg,1.2 L/kg,54 min,< 3%,–
COC(=O)Nc1ccc(-c2cc([C@H](Cc3ccncc3)NC(=O)/C=C/c3cc(Cl)ccc3-n3cnnn3)nnc2Cl)cc1,6.2 µM,12 nM,2.8 min,–,–,–,–,–
COC(=O)Nc1ccc(-c2cc([C@H](Cc3ccccc3)NC(=O)/C=C/c3cc(Cl)ccc3-n3cnnn3)nnc2OC)cc1,50 µM,36 nM,–,–,–,–,–,–
COC(=O)Nc1ccc(-c2cc([C@H](Cc3ccccc3)NC(=O)/C=C/c3cc(Cl)ccc3-n3cnnn3)nnc2C(=O)O)cc1,32 µM,11 nM,–,–,–,–,–,–
COC(=O)Nc1ccc(-c2cc([C@H](Cc3ccccc3)NC(=O)/C=C/c3cc(Cl)ccc3-n3cnnn3)nnc2C)cc1,11 µM,10 nM,5.1 min,9.2 mL/min/kg,1.2 L/kg,120 min,14%,Ki (Coagulation factor VII): > 13.3 µM; Ki (Coagulation factor IX): 39.3 µM; Ki (Coagulation factor X): > 3000 nM; Ki (Prothrombin): > 13.3 µM; Ki (Trypsin): > 6.22 µM; Ki (Plasma kallikrein): 1370 nM; Ki [7]: > 64.4 µM; Ki (Plasminogen): > 53.4 µM; Ki [8]: > 14.7 µM; Ki [9]: > 29.7 µM; Ki [10]: > 27.2 µM
COC(=O)Nc1ccc(-c2cc([C@H](Cc3ccccc3)NC(=O)/C=C/c3cc(Cl)ccc3-n3cnnn3)c(Cl)nn2)cc1,2.2 µM,1.9 nM,31 min,15.5 mL/min/kg,2.1 L/kg,108 min,< 3%,Ki (Coagulation factor VII): 3.28 µM; Ki (Coagulation factor IX): 22 µM; Ki (Coagulation factor X): 1940 nM; Ki (Prothrombin): 10.6 µM; Ki (Trypsin): 3.73 µM; Ki (Plasma kallikrein): 192 nM; Ki [7]: 16.3 µM; Ki (Plasminogen): 4.49 µM; Ki [8]: 0.994 µM; Ki [9]: 13.3 µM; Ki [10]: 29.6 µM
COC(=O)Nc1ccc(-c2cc([C@H](Cc3ccccc3)NC(=O)/C=C/c3cc(Cl)ccc3-n3cnnn3)cnn2)cc1,3.5 µM,4.1 nM,9.6 min,18.2 mL/min/kg,1.4 L/kg,66 min,< 3%,–
COC(=O)Nc1ccc(-c2cc([C@H](C[C@@H]3CCCN(C(C)=O)C3)NC(=O)/C=C/c3cc(Cl)ccc3-n3cnnn3)nnc2Cl)cc1,8.8 µM,89 nM,–,–,–,–,–,–
COC(=O)Nc1ccc(-c2cc([C@H](Cc3ccccc3)NC(=O)/C=C/c3cc(Cl)ccc3-n3cnnn3)c(=O)[nH]n2)cc1,19 µM,22 nM,–,–,–,–,–,–
COC(=O)Nc1ccc(-c2cc([C@H](Cc3ccccc3)NC(=O)/C=C/c3cc(Cl)ccc3-n3cnnn3)c(C)nn2)cc1,14 µM,6.1 nM,–,–,–,–,–,–
COC(=O)Nc1ccc(-c2cc([C@H](Cc3cccc(F)c3)NC(=O)/C=C/c3cc(Cl)ccc3-n3cnnn3)nnc2Cl)cc1,17 µM,10 nM,12 min,–,–,–,–,–
COC(=O)Nc1ccc(-c2cc([C@H](Cc3ccccc3)NC(=O)/C=C/c3cc(Cl)ccc3-n3cnnn3)nnc2Cl)cc1,9.3 µM,9.6 nM,8.6 min,6.3 mL/min/kg,2.3 L/kg,426 min,16%,Ki (Coagulation factor VII): > 13.3 µM; Ki (Coagulation factor IX): > 73.7 µM; Ki (Coagulation factor X): 200 nM; Ki (Prothrombin): > 13.3 µM; Ki (Trypsin): > 6.22 µM; Ki (Plasma kallikrein): > 6000 nM; Ki [7]: > 64.4 µM; Ki (Plasminogen): 76.6 µM; Ki [8]: 10.1 µM; Ki [9]: > 29.7 µM; Ki [10]: > 27.2 µM
CNC(=O)c1nnc([C@H](Cc2ccccc2)NC(=O)/C=C/c2cc(Cl)ccc2-n2cnnn2)cc1-c1ccc(NC(=O)OC)cc1,45 µM,31 nM,–,–,–,–,–,–
COC(=O)Nc1ccc(-c2cnnc([C@H](Cc3ccccc3)NC(=O)/C=C/c3cc(Cl)ccc3-n3cnnn3)c2)cc1,14 µM,7 nM,9.1 min,8.9 mL/min/kg,1.3 L/kg,108 min,18%,Ki (Coagulation factor VII): > 13.3 µM; Ki (Coagulation factor X): 840 nM; Ki (Prothrombin): > 13.3 µM; Ki (Trypsin): > 6.22 µM; Ki (Plasma kallikrein): 268 nM; Ki [7]: 68 µM; Ki (Plasminogen): 38.1 µM; Ki [8]: > 14.7 µM; Ki [9]: > 29.7 µM; Ki [10]: 11.9 µM
COC(=O)Nc1ccc(-c2cc([C@H](CC(=O)N3CC[C@@H](O)C3)NC(=O)/C=C/c3cc(Cl)ccc3-n3cnnn3)nnc2Cl)cc1,7.5 µM,26 nM,–,–,–,–,–,–
COC(=O)Nc1ccc(-c2cc([C@H](Cc3ccccc3)NC(=O)/C=C/c3cc(Cl)ccc3-n3cnnn3)n[nH]c2=O)cc1,11 µM,10 nM,–,–,–,–,–,–
COC(=O)Nc1ccc(-c2cc([C@H](Cc3ccc(F)cc3)NC(=O)/C=C/c3cc(Cl)ccc3-n3cnnn3)nnc2Cl)cc1,22 µM,9.3 nM,20 min,5.1 mL/min/kg,1.5 L/kg,402 min,12%,–
COC(=O)Nc1ccc(-c2cc([C@H](CC(=O)N3CCN(C)CC3)NC(=O)/C=C/c3cc(Cl)ccc3-n3cnnn3)c(Cl)nn2)cc1,0.9 µM,4 nM,–,–,–,–,–,–
